{"source": "ChEMBL document CHEMBL4321868", "about": "“Scaffold Simplification Strategy Leads to a Novel Generation of Dual Human Immunodeficiency Virus and Enterovirus-A71 Entry Inhibitors” (J Med Chem, 2020)", "key": {"[1]": {"tested_on": "Enterovirus A71", "assay": "Antiviral activity against Enterovirus A 71 BrCr harboring VP1 P246S mutant infected in human RD cells assessed as reduction in virus-induced cytopathic effect preincubated for 1 day followed by viral infection and measured after 3 days by MTS/PMS method", "format": "functional, organism-based, strain BRCR"}, "[2]": {"tested_on": "Human immunodeficiency virus 1", "assay": "Antiviral activity against HIV1 3B infected in human MT4 cells assessed as reduction in p24 production at 20 uM incubated for 1 hr prior to viral infection followed by compound washout and measured 8 hrs post-infection by ELISA", "format": "functional, organism-based"}, "[3]": {"assay": "Selectivity index, ratio of CC50 for human MT4 cells to EC50 for HIV1 NL4.3 infected in human MT4 cells", "format": "toxicity, cell-based", "settings": "read-out: Ratio CC50/EC50", "outline": "(§1)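 MT-4 cells (RPMI-1640, 10% FCS, 1% L-glutamine) pre-incubated 30 min at 37 °C with compound, then infected with HIV-1 NL4.3 or HIV-2 ROD according to stock TCID50. After 5 days, CPE scored microscopically and viability read by MTS/PES at A490 to derive EC50; cytotoxicity measured by MTS/PES at 5 days in the same cells. SI = CC50/EC50. Mean ± S.D. of at least 3 experiments.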"}, "[4]": {"tested_on": "Enterovirus A71", "assay": "Antiviral activity against Enterovirus A 71 BrCr infected in human RD cells assessed as reduction in viral RNA level at 20 uM preincubated for 1 hr followed by viral infection and measured 8 hrs post-infection by RT-qPCR analysis relative to control", "format": "functional, strain BRCR", "design": "scale not given: the % may be the effect or the level left", "outline": "(§2)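 RD cells grown to confluence; compound at 20 μM in 2% FBS medium added 1 h before or 1, 2, 4 h after EV-A71 BrCr infection (MOI 1). Pirodavir 20 μM as entry-inhibitor reference; infected untreated cells as controls. At 8 h post-infection, intracellular RNA isolated and viral RNA quantified by RT-qPCR.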"}, "[5]": {"tested_on": "Human immunodeficiency virus 1", "assay": "Antiviral activity against HIV1 NL4.3 infected in human MT4 cells assessed as reduction in virus-induced cytopathic effect preincubated for 30 mins followed by viral infection and measured after 5 days by MTS assay", "format": "functional, organism-based", "settings": "Human immunodeficiency virus 1, NL4.3, MT4"}, "[6]": {"tested_on": "Enterovirus A71", "assay": "Antiviral activity against Enterovirus A71 genotype C2 H08300 461812 infected in human RD cells assessed as reduction in virus-induced cytopathic effect preincubated for 1 day followed by viral infection and measured after 3 days by MTS/PMS method", "format": "functional, organism-based", "settings": "Enterovirus A, genotype C2 H08300 461812, RD", "outline": "(§3)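 RD cells seeded in 96-well plates; next day serial compound dilutions plus virus at low MOI added. Incubation at 37 °C, 5% CO₂ until full CPE in untreated infected controls (3 days). CC50 from uninfected treated cells in the same setup; SI = CC50/EC50.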"}, "[7]": {"tested_on": "Enterovirus A71", "assay": "Antiviral activity against Enterovirus A 71 BrCr harboring VP1 S184T mutant infected in human RD cells assessed as reduction in virus-induced cytopathic effect preincubated for 1 day followed by viral infection and measured after 3 days by MTS/PMS method", "format": "functional, organism-based, strain BRCR"}, "[8]": {"assay": "Selectivity ratio of EC50 for Enterovirus A 71 BrCr infected in human RD cells to EC50 for Enterovirus A 71 genotype C4 TW/1956/05 infected in human RD cells", "format": "functional"}, "[9]": {"tested_on": "Enterovirus A71", "assay": "Antiviral activity against Enterovirus A71 genotype B2 11316 infected in human RD cells assessed as reduction in virus-induced cytopathic effect preincubated for 1 day followed by viral infection and measured after 3 days by MTS/PMS method", "format": "functional, organism-based", "settings": "Enterovirus A, genotype B2 11316, RD", "outline": "as §3"}, "[10]": {"tested_on": "RD", "assay": "Cytotoxicity against human RD cells assessed as adverse effect on cell", "format": "cell-based"}, "[11]": {"assay": "Selectivity index, ratio of CC50 for human MT4 cells to EC50 for HIV-1 NL4.3 infected in human MT4 cells"}, "[12]": {"assay": "Cytotoxicity against human MT4 cells assessed as reduction in cell viability measured after 5 days by MTS/PES assay", "format": "cell-based", "outline": "as §1"}, "[13]": {"tested_on": "Enterovirus A71", "assay": "Antiviral activity against Enterovirus A 71 BrCr infected in human RD cells assessed as reduction in viral RNA level at 20 uM treated 1 to 4 hrs post-infection and measured 8 hrs post-infection by RT-qPCR analysis", "format": "functional, strain BRCR", "design": "scale not given: the % may be the effect or the level left", "outline": "as §2"}, "[14]": {"tested_on": "HeLa", "assay": "Binding affinity to capsid protein VP1 five fold axis in Enterovirus A71 genotype B2 11316 infected in human HeLa cells at 20 uM measured after 1 hr by cryo-electron microscopic analysis", "format": "cell-based"}, "[15]": {"assay": "Selectivity index, ratio of CC50 for human RD cells to EC50 for Enterovirus A71 BrCr infected in human RD cells", "format": "toxicity, cell-based", "settings": "read-out: Ratio CC50/EC50", "outline": "as §3"}, "[16]": {"tested_on": "RD", "assay": "Cytotoxicity against human RD cells assessed as induction of cell morphological changes", "format": "cell-based"}, "[17]": {"tested_on": "Enterovirus A71", "assay": "Antiviral activity against Enterovirus A 71 BrCr infected in human RD cells assessed as reduction in viral RNA level at 20 uM administered at onset of infection measured 8 hrs post-infection by RT-qPCR analysis relative to control", "format": "functional, strain BRCR", "design": "scale not given: the % may be the effect or the level left"}, "[18]": {"tested_on": "Enterovirus A71", "assay": "Antiviral activity against Enterovirus A71 genotype C4 TW/1956/05 infected in human RD cells assessed as reduction in virus-induced cytopathic effect preincubated for 1 day followed by viral infection and measured after 3 days by MTS/PMS method", "format": "functional, organism-based", "settings": "Enterovirus A, genotype C4 TW/1956/05, RD", "outline": "as §3"}, "[19]": {"assay": "Selectivity ratio of EC50 for Enterovirus A 71 BrCr infected in human RD cells to EC50 for Enterovirus A 71 genotype B2 11316 infected in human RD cells", "format": "functional"}, "[20]": {"molecular_target": "Envelope glycoprotein gp160 (Human immunodeficiency virus 1) (UniProt Q6QLK5)", "sequence (Q6QLK5 1-814)": "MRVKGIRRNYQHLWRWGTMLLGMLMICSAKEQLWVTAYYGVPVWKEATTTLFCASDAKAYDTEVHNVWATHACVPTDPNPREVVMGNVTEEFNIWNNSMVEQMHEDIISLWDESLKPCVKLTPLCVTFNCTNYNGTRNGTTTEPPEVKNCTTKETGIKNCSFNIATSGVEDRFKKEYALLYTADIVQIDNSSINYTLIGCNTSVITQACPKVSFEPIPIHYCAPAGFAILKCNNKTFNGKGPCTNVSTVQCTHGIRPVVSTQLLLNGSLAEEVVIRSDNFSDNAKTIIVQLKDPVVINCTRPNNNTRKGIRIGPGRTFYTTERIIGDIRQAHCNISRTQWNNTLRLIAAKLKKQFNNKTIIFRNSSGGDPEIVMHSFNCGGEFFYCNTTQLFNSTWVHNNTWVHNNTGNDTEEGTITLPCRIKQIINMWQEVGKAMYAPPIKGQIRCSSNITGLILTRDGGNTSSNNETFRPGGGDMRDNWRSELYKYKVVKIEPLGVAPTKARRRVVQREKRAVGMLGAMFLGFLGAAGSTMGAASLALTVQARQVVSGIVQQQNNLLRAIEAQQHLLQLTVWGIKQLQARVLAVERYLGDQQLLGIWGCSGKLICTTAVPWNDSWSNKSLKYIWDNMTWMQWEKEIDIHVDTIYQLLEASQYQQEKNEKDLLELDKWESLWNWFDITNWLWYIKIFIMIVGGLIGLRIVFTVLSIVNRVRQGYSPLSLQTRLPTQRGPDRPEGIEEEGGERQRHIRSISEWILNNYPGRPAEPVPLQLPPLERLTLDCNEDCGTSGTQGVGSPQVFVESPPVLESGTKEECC", "assay": "(§4) Inhibition of biotinylated-heparin binding to recombinant HIV1 3B gp120 by SPR analysis", "outline": "(§5)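 SPR at 25 °C in PBS with 5% DMSO, 0.005% Tween20, pH 7.4. Minimally biotinylated heparin captured (880 RU) on streptavidin chip. Recombinant HIV-1 IIIB gp120 (10 nM) alone or premixed with a compound concentration range injected 2 min at 10 μl/min; regenerated with 1 M NaCl/10 mM NaOH. Double-referenced; RU converted to % inhibition vs gp120 alone; nonlinear fit, three experiments.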"}, "[21]": {"molecular_target": "Envelope glycoprotein gp160 (Human immunodeficiency virus 1, UniProt Q6QLK5)", "sequence (Q6QLK5 whole entry)": "as the sequence (Q6QLK5 1-814) above", "assay": "as §4", "outline": "as §5"}, "[22]": {"tested_on": "Enterovirus A71", "assay": "Antiviral activity against Enterovirus A71 genotype B5 TW/70902/08 infected in human RD cells assessed as reduction in virus-induced cytopathic effect preincubated for 1 day followed by viral infection and measured after 3 days by MTS/PMS method", "format": "functional, organism-based", "settings": "Enterovirus A, genotype B5 TW/70902/08, RD", "outline": "as §3"}, "[23]": {"molecular_target": "Envelope glycoprotein gp160 (Human immunodeficiency virus 1) (UniProt Q6QLK5)", "assay": "Binding affinity to recombinant HIV1 3B gp120 by SPR analysis"}, "[24]": {"tested_on": "Human immunodeficiency virus 2", "assay": "Antiviral activity against HIV-2 ROD infected in human MT4 cells assessed as reduction in virus-induced cytopathic effect preincubated for 30 mins followed by viral infection and measured after 5 days by MTS assay", "settings": "Human immunodeficiency virus 2, ISOLATE ROD"}, "[25]": {"tested_on": "Human immunodeficiency virus 1", "assay": "Antiviral activity against HIV1 3B infected in human MT4 cells assessed as reduction in p24 production at 20 uM administered at onset of infection measured 8 hrs post-infection by ELISA", "format": "functional, organism-based"}, "[26]": {"tested_on": "Enterovirus A71", "assay": "Antiviral activity against Enterovirus A 71 BrCr infected in human RD cells assessed as reduction in virus-induced cytopathic effect preincubated for 1 day followed by viral infection and measured after 3 days by MTS/PMS method", "format": "functional, organism-based", "settings": "strain BRCR", "outline": "as §3, with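 “days). Viability read by MTS/PMS; EC50 as 50% inhibition of virus-induced death from dose-response curves.” for “days).”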"}, "[27]": {"tested_on": "Enterovirus A71", "assay": "Antiviral activity against Enterovirus A 71 BrCr harboring VP1 S184T/P246S mutant infected in human RD cells assessed as reduction in virus-induced cytopathic effect preincubated for 1 day followed by viral infection and measured after 3 days by MTS/PMS method", "format": "functional, organism-based, strain BRCR"}}, "note": "pEC50, pIC50: −log10 of the molar value. Calls of active or inactive are those of the source. The rule behind the calls is not given here."}
{"smiles": "O=C(CCC(CCC(=O)NC(Cc1c(-c2cc(C(=O)O)cc(C(=O)O)c2)[nH]c2ccccc12)C(=O)O)(CCC(=O)NC(Cc1c(-c2cc(C(=O)O)cc(C(=O)O)c2)[nH]c2ccccc12)C(=O)O)[N+](=O)[O-])NC(Cc1c(-c2cc(C(=O)O)cc(C(=O)O)c2)[nH]c2ccccc12)C(=O)O", "note": "(stereo not drawn)", "values": [{"measurement": "pEC50", "setting": "[1]", "value": 5.71}, {"measurement": "Activity", "setting": "[2]", "value": "Active"}, {"measurement": "selectivity ratio", "setting": "[3]", "value": "> 370"}, {"measurement": "Activity", "setting": "[4]", "value": 100, "unit": "%"}, {"measurement": "pEC50", "setting": "[5]", "value": 6.57}, {"measurement": "pEC50", "setting": "[6]", "value": 7.24}, {"measurement": "pEC50", "setting": "[7]", "value": 5.63}, {"measurement": "Ratio EC50", "setting": "[8]", "value": 9}, {"measurement": "pEC50", "setting": "[9]", "value": 6.75}, {"measurement": "Activity", "setting": "[10]", "value": "Non-Toxic"}, {"measurement": "selectivity ratio", "setting": "[11]", "value": "> 370"}, {"measurement": "CC50 at 120 h", "setting": "[12]", "value": "> 100000", "unit": "nM"}, {"measurement": "Activity", "setting": "[13]", "value": 0, "unit": "%"}, {"measurement": "Activity", "setting": "[14]", "value": "Active"}, {"measurement": "selectivity ratio", "setting": "[15]", "value": "> 203"}, {"measurement": "Activity", "setting": "[16]", "value": "Non-Toxic"}, {"measurement": "Activity", "setting": "[17]", "value": 100, "unit": "%"}, {"measurement": "pEC50", "setting": "[18]", "value": 7.42}, {"measurement": "Ratio EC50", "setting": "[19]", "value": 2}, {"measurement": "inhibition", "setting": "[20]", "value": "Dose-dependent effect"}, {"measurement": "pIC50", "setting": "[21]", "value": 6.01}, {"measurement": "pEC50", "setting": "[22]", "value": 7.09}, {"measurement": "Activity", "setting": "[23]", "value": "Dose-dependent effect"}, {"measurement": "pEC50", "setting": "[24]", "value": 6.20}, {"measurement": "Activity", "setting": "[25]", "value": "Active"}, {"measurement": "pEC50", "setting": "[26]", "value": 6.46}, {"measurement": "EC90", "setting": "[26]", "value": 550, "unit": "nM"}, {"measurement": "pEC50", "setting": "[27]", "value": 5.66}]}
